Measurements published in ChEMBL document CHEMBL4818997, “Synthesis and structure-activity studies of novel anhydrohexitol-based Leucyl-tRNA synthetase inhibitors” (Eur J Med Chem, 2021).
Active and inactive are the calls of the source. The calls are words filed in the database; no cut-off is given here.

Assays:
Staphylococcus aureus [1] = assay: Antibacterial activity against Staphylococcus aureus ATCC6538 at 64 uM measured after 17 hrs by resazurin based flourimetric assay; format: functional, organism-based
How it was run: (§1)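 Bacteria grown in Mueller Hinton broth at 37 °C, inoculum 5×10^3 CFU/ml. […] After 17 h, resazurin was added for 1/2 h and fluorescence read (ex 550/em 590 nm). Results are % growth reduction versus untreated and medium-only wells.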

[2] = system: Mycobacterium tuberculosis; assay: Antibacterial activity against Mycobacterium tuberculosis H37Ra […] assessed as inhibition of bacterial growth at 128 uM measured after 17 hrs by resazurin based flourimetric assay; format: functional
How it was run: (§2)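 M. tuberculosis H37Ra cultured in 7H9 + 10% OADC at 37 °C. Compounds serially pre-diluted 2-fold in DMSO, then diluted in water, final DMSO <1%, top concentration 128 µM. Inoculum 5×10^3 CFU/ml. After 17 h, resazurin added, 1/2 h at 37 °C, fluorescence read (ex 550/em 590 nm). Growth expressed as % reduction versus untreated and medium controls; IC50 derived.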

Leucine--tRNA ligase = Leucine--tRNA ligase (Escherichia coli (strain K12), UniProt P07813); assay: Inhibition of recombinant Escherichia coli LeuRS assessed as inhibition of 14C-radiolabelled leucine transfer to tRNA leucine preincubated for 10 mins followed by addition of ATP and measured after 4 mins by Scintillation counting method; settings: read-out: Ki(app)
Sequence of Leucine--tRNA ligase (P07813 whole entry): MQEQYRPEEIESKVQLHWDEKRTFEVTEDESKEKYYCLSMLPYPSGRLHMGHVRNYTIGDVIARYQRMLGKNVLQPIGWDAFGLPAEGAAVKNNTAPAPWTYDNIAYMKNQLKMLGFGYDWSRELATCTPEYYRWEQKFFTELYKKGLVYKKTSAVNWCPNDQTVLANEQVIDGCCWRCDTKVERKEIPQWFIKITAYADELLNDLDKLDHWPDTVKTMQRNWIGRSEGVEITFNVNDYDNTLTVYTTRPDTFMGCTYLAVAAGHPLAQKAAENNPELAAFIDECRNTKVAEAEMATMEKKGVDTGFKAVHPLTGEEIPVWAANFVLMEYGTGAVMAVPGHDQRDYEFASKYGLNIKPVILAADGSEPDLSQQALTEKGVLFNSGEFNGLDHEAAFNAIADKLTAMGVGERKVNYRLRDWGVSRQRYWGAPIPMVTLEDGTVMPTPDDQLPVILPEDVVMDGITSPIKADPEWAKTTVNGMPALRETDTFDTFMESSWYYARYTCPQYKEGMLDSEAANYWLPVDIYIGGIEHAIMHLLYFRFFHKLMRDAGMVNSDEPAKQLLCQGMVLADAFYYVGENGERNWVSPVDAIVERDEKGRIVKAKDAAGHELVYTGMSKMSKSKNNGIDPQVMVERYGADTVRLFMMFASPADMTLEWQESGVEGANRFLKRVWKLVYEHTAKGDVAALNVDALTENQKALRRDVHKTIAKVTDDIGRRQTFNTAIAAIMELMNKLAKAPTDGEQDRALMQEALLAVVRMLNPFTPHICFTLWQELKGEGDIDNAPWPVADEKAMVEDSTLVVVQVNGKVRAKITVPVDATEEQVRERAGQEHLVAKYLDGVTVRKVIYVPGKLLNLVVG

Escherichia coli [3] = assay: Antibacterial activity against Escherichia coli ATCC8739 at 64 uM measured after 17 hrs by resazurin based flourimetric assay; format: functional, organism-based; how it was run: as §1
Candida albicans = assay: Antifungal activity against Candida albicans at 64 uM measured after 17 hrs by resazurin based flourimetric assay; format: functional, organism-based
How it was run: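 Compounds were 4-fold serially diluted in RPMI with 1% DMSO background, from 64.0 µM down to 3.9×10^-3 µM. Miconazole 0.25 µM served as positive control.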

[4] = system: Mycobacterium tuberculosis; assay: Antibacterial activity against Mycobacterium tuberculosis H37Ra […] assessed as inhibition of bacterial growth measured after 17 hrs by resazurin based flourimetric assay; format: functional, organism-based; how it was run: as §2
Staphylococcus aureus [5] = assay: Antibacterial activity against Staphylococcus aureus ATCC6538 assessed as inhibition of bacterial growth measured after 17 hrs by resazurin based flourimetric assay; format: functional, organism-based; settings: ATCC6538, 17 h; how it was run: as §1
Escherichia coli [6] = assay: Antibacterial activity against Escherichia coli ATCC8739 assessed as inhibition of bacterial growth measured after 17 hrs by resazurin based flourimetric assay; format: functional, organism-based; settings: ATCC8739, ATCC 8739, 17 h; how it was run: as §1

Row | Compound | Activity (Staphylococcus aureus [1]) | inhibition at 128 µM [2] [%] | Ki (Leucine--tRNA ligase) [nM] | Activity (Escherichia coli [3]) | Activity (Candida albicans) | IC50 [4] [nM] | IC50 (Staphylococcus aureus [5]) [nM] | IC50 (Escherichia coli [6]) [nM]
1 | CC(C)C[C@H](N)C(=O)NS(=O)(=O)OC[C@H]1OC[C@@H](CCCn2cc(CCCCO)nn2)[C@H](O)[C@@H]1O | inactive | 23.2 | 388 | inactive | inactive |  |  | 
2 | CC(C)C[C@H](N)C(=O)NS(=O)(=O)OC[C@H]1OC[C@@H](CCCn2cc(CNC(=O)c3ccccc3)nn2)[C@H](O)[C@@H]1O | inactive |  | 31.3 | inactive | inactive |  |  | 
3 | CC(C)C[C@H](N)C(=O)NS(=O)(=O)OC[C@H]1OC[C@@H](CCCn2cc(CCc3ccccc3)nn2)[C@H](O)[C@@H]1O | inactive | 38.2 | 108 | inactive | inactive |  |  | 
4 | CC(C)C[C@H](N)C(=O)NS(=O)(=O)OC[C@H]1OC[C@@H](CCCn2cc(-c3cccnc3)nn2)[C@H](O)[C@@H]1O | inactive | 16.9 | 31.6 | inactive | inactive |  |  | 
5 | CCCCCc1ccc(-c2cn(CCC[C@@H]3CO[C@H](COS(=O)(=O)NC(=O)[C@@H](N)CC(C)C)[C@@H](O)[C@H]3O)nn2)cc1 | inactive | 86.1 | 5.51 | inactive | inactive | 24700 |  | 
6 | C[C@H]1c2cccc(O)c2C(=O)C2=C(O)[C@]3(O)C(=O)C(C(N)=O)=C(O)[C@@H](N(C)C)[C@@H]3[C@@H](O)[C@@H]21 [DOXYCYCLINE] |  |  |  |  |  |  | 110 | 730
7 | CC(C)C[C@H](N)C(=O)NS(=O)(=O)OC[C@H]1OC[C@@H](CCCn2cc(-c3ccc(OC(F)(F)F)cc3)nn2)[C@H](O)[C@@H]1O | inactive | 27.8 | 17.8 | inactive | inactive |  |  | 
8 | CC(C)C[C@H](N)C(=O)NS(=O)(=O)OC[C@H]1OC[C@@H](CCCn2cc(CNCc3ccccc3)nn2)[C@H](O)[C@@H]1O | inactive | 12.1 | 1260 | inactive | inactive |  |  | 
9 | CCCCCCCCc1cn(CCC[C@@H]2CO[C@H](COS(=O)(=O)NC(=O)[C@@H](N)CC(C)C)[C@@H](O)[C@H]2O)nn1 | inactive | 4.26 | 52.4 | inactive | inactive |  |  | 
10 | CC(C)C[C@H](N)C(=O)NS(=O)(=O)OC[C@H]1O[C@@H](CCn2nnc(-c3ccccc3)n2)[C@H](O)[C@@H]1O | inactive | 49.8 | 30.9 | inactive | inactive |  |  | 
11 | CC(C)C[C@H](N)C(=O)NS(=O)(=O)OC[C@H]1OC[C@@H](CCCn2cc(CN)nn2)[C@H](O)[C@@H]1O | inactive | 9.44 | 2970 | inactive | inactive |  |  | 
12 | COc1c(N2C[C@@H]3CCCN[C@@H]3C2)c(F)cc2c(=O)c(C(=O)O)cn(C3CC3)c12 [MOXIFLOXACIN] |  |  |  |  |  | 250 |  | 
